# Data reported in PMC11564280 (Clinical Drug Investigation, 2024).
# Entries after “also recorded” stand apart in the source; their conditions may differ. Where two headings read alike, the source gives them in different places.
# Experiments:
# [1] = type: in vivo, human
# Outline: (§1)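 Healthy males aged 18–50 y, randomized 3:1 to active or placebo (single-blind). Oral suspension given once daily each morning after a ≥10 h fast for 10 days: Japanese cohorts 2.5, 5 or 10 mg, Chinese cohort 5 mg. K2EDTA blood drawn pre-dose and 0.25–12 h post-dose on days 1 and 10, plus 24–336 h. Urine pooled 0–3, 3–6, 6–9, 9–12 and 12–24 h on day 10. Plasma spun 1500g, 4 °C, 10 min; samples stored at −50 to −90 °C.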
# [2] = Pharmacokinetics, Japanese and Chinese participants together or compared; type: in vivo, human
# Outline: as §1
# [3] = Stability of frozen plasma and urine pharmacokinetic samples; set-up: species or system human; settings: stored frozen at − 50 to − 90 °C
# [4] = SAD study 5–405 mg; cited from earlier work
# [5] = Safety and tolerability in healthy Chinese volunteers; type: in vivo, human; settings: 5 mg once daily for 10 days, n = 6
# Outline: (§2)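 Safety assessed at every visit in all randomized participants given ≥1 dose of drug or placebo (oral suspension once daily for 10 days, 3:1 randomization). Covered AE and SAE incidence and severity, vital signs, ECGs, laboratory tests and skin rash. Participants resided on site from day −1 to day 12, with visits on days 14, 16, 20 and 24. Rash graded by CTCAE; relatedness judged by the investigator.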
# [6] = type: in vivo, human; settings: for Ae(0–last), cumulative amount excreted in urine / fe(0–last), fraction of dose excreted unchanged in urine: day 10; for Vd/F / half-life / CL renal: human, po; for Vd/F / half-life: plasma; for Ae(0–last), cumulative amount excreted in urine / fe(0–last), fraction of dose excreted unchanged in urine / CL renal: urine
# Outline: as §1
# [7] = human plasma; cited from earlier work
# [8] = cited from earlier work; for mean CL/F on the last study day: mainly white and Black/African American participants
# [9] = Safety and tolerability in healthy Japanese volunteers; type: in vivo, human; settings: for Any AE / Any AE leading to discontinuation / Any SAE / Any possibly related AE / Death / Maculopapular rash: Japanese
# Outline: as §2
# [10] = Safety and tolerability, Japanese and Chinese participants together; type: in vivo, human
# Outline: as §2
# [11] = Chinese, 5 mg oral once daily, day 10, n = 5, urine
# [12] = Japanese, 2.5 mg oral once daily, n = 6
# [13] = Japanese, 5 mg oral once daily, n = 5
# [14] = Japanese, 10 mg oral once daily, n = 3
# [15] = 2.5 mg once daily for 10 days, n = 6
# [16] = 5 mg once daily for 10 days, n = 6
# [17] = 10 mg once daily for 10 days, n = 6
# [18] = total mitiperstat 2.5, 5 or 10 mg, n = 18
smiles,measurement,setting,value
C[C@@H](N)c1cc(Cl)ccc1Cn1c(=S)[nH]c(=O)c2[nH]ccc21 [Mitiperstat],"Ae(0–last), cumulative amount excreted in urine",[1]; [11],2.48 (0.53) mg
same,"fe(0–last), fraction of dose excreted unchanged in urine",[1]; [11],49.59 (10.62) %
same,Vd/F,"[1]; human, plasma, po, 5 mg",1960 L
same,half-life,"[1]; human, plasma, po, 5 mg",55.4 h
same,CL renal,"[1]; human, urine, po, 5 mg",200 mL/min
same,mean CL/F on the last study day,[2]; Japanese and Chinese cohorts receiving 5 mg,25.3 L/h
same,time to steady state,"[2]; Japanese and Chinese, once-daily oral dosing",≤ 10 days
same,time to steady state by visual interpretation,"[2]; Japanese and Chinese, trough concentrations",approximately 7 days
same,renal clearance as share of apparent total clearance,[2]; both Japanese and Chinese participants,approximately 50%
same,median time to Cmax,"[2]; day 10, Japanese and Chinese, range of group medians",1.02 to 2.00 h
same,half-life,"[2]; human, plasma, po",50.2 to 57.8 h
same,known stability period of study samples,[3]; plasma,438 days
same,known stability period of study samples,[3]; urine,439 days
same,dose proportionality of exposure (average AUC),[4],increased proportionally with mitiperstat dose
same,Any AE,[5],2 (33.3) n (%)
same,Any AE leading to discontinuation,[5],1 (16.7) n (%)
same,Any SAE,[5],0 (0.0) n (%)
same,Any possibly related AE,[5],2 (33.3) n (%)
same,Death,[5],0 (0.0) n (%)
same,Maculopapular rash,[5],1 (16.7) n (%)
same,"Ae(0–last), cumulative amount excreted in urine",[6]; [12],1.20 (0.29) mg
same,"fe(0–last), fraction of dose excreted unchanged in urine",[6]; [12],47.94 (11.55) %
same,"Ae(0–last), cumulative amount excreted in urine",[6]; [13],2.56 (0.72) mg
same,"fe(0–last), fraction of dose excreted unchanged in urine",[6]; [13],51.14 (14.31) %
same,"Ae(0–last), cumulative amount excreted in urine",[6]; [14],6.29 (1.77) mg
same,"fe(0–last), fraction of dose excreted unchanged in urine",[6]; [14],62.94 (17.71) %
same,"dose proportionality of exposure (AUC, Ctrough and Cmax)","[6]; Japanese, 2.5–10 mg range",dose proportional; also recorded: increased proportionally with dose
same,Vd/F,[6]; 2.5 mg,2300 L
same,half-life,[6]; 2.5 mg,50.2 h
same,Vd/F,[6]; 5 mg,2170 L
same,half-life,[6]; 5 mg,57.8 h
same,Vd/F,[6]; 10 mg,2250 L
same,half-life,[6]; 10 mg,56.4 h
same,CL renal,[6]; 2.5 mg,248 mL/min
same,CL renal,[6]; 5 mg,215 mL/min
same,CL renal,[6]; 10 mg,282 mL/min
same,share of drug-related exposure in plasma,[7],approximately 7%
same,dose proportionality of AUC and Cmax,"[8]; MAD study 5–45 mg, last day of dosing",approximately proportional to dose
same,time to Cmax,[8]; healthy participants,approximately 1 h
same,mean CL/F on the last study day,[8]; 5 mg,22.8 L/h
same,mean CL/F on the last study day,[8]; 10 mg,20.6 L/h
same,Any AE,[9]; [15],1 (16.7) n (%)
same,Any AE leading to discontinuation,[9]; [15],0 (0.0) n (%)
same,Any SAE,[9]; [15],0 (0.0) n (%)
same,Any possibly related AE,[9]; [15],0 (0.0) n (%)
same,Death,[9]; [15],0 (0.0) n (%)
same,Maculopapular rash,[9]; [15],0 (0.0) n (%)
same,Any AE,[9]; [16],2 (33.3) n (%)
same,Any AE leading to discontinuation,[9]; [16],1 (16.7) n (%)
same,Any SAE,[9]; [16],0 (0.0) n (%)
same,Any possibly related AE,[9]; [16],1 (16.7) n (%)
same,Death,[9]; [16],0 (0.0) n (%)
same,Maculopapular rash,[9]; [16],1 (16.7) n (%)
same,Any AE,[9]; [17],4 (66.7) n (%)
same,Any AE leading to discontinuation,[9]; [17],3 (50.0) n (%)
same,Any SAE,[9]; [17],0 (0.0) n (%)
same,Any possibly related AE,[9]; [17],3 (50.0) n (%)
same,Death,[9]; [17],0 (0.0) n (%)
same,Maculopapular rash,[9]; [17],3 (50.0) n (%)
same,Any AE,[9]; [18],7 (38.9) n (%)
same,Any AE leading to discontinuation,[9]; [18],4 (22.2) n (%)
same,Any SAE,[9]; [18],0 (0.0) n (%)
same,Any possibly related AE,[9]; [18],4 (22.2) n (%)
same,Death,[9]; [18],0 (0.0) n (%)
same,Maculopapular rash,[9]; [18],4 (22.2) n (%)
same,day of rash occurrence,[9]; Participant receiving 5 mg,4 days
same,"laboratory results, vital signs or electrocardiograms","[10]; Japanese and Chinese, 2.5–10 mg once daily for 10 days",No clinically significant trends or shifts from baseline
same,time to resolution of rash,[10]; all cases of rash,≤ 1 month
same,day of rash occurrence,[10]; the other four participants who experienced rash,9 days
same,"adverse events of rash of moderate intensity (maculopapular rash, CTCAE grade 2)","[10]; three Japanese 10 mg, one Chinese 5 mg",Four
